Here are results for 1 compound from ChEMBL document CHEMBL1142981, “Identification and synthesis of a novel selective partial PPARdelta agonist with full efficacy on lipid metabolism in vitro and in vivo” (J Med Chem, 2007).

What is called clearance is the volume of plasma or blood freed of the substance per unit of time. Broadly, the half-life is the time needed for the level to fall by half in the phase considered. Usually pEC50 stands for −log10 of the EC50, conventionally taken in molar units.

The nature of data set [1]: Clearance in Sprague-Dawley rat at 1.06 mg/kg, iv. Type of data set: ADME, organism-based. Set-up: dose 1.06 mg/kg, route intravenous. Particulars: in vivo. In a few lines:
(§1)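 Male SD rats dosed once i.v. or p.o. (n = 8 per route), vehicle 5% ethanol, 10% HPCD, phosphate buffer pH 7.5-8.0. One animal sacrificed at each of 5, 15, 30, 60, 90, 120, 240 and 360 min; EDTA plasma analysed by high turbulence LC-MS/MS. Each data point represents one animal.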

Data set [2] can be described thus: Volume of distribution in Sprague-Dawley rat at 1.06 mg/kg, iv. Particulars: in vivo, read-out: Vss. The arrangement: dose 1.06 mg/kg, route intravenous. Type of data set: ADME, organism-based. In a few lines:
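Male SD rats received a single p.o. or i.v. dose (n = 8 per route) in 5% ethanol, 10% HPCD and phosphate buffer, pH 7.5-8.0. At 5, 15, 30, 60, 90, 120, 240 and 360 min one rat was sacrificed per time point. EDTA plasma was assayed by high turbulence LC-MS/MS. Cmax and bioavailability were taken from oral dosing; volume of distribution is at steady state.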

Data set [3] is described as follows: Half life in Sprague-Dawley rat at 2.06 mg/kg, po. Type of data set: ADME, organism-based. The arrangement: dose 2.06 mg/kg, route oral. Particulars: in vivo. In a few lines: as §1
Data set [4] deals with T1, Peroxisome proliferator-activated receptor alpha (Mus musculus) (UniProt P23204).
T1 sequence (whole entry): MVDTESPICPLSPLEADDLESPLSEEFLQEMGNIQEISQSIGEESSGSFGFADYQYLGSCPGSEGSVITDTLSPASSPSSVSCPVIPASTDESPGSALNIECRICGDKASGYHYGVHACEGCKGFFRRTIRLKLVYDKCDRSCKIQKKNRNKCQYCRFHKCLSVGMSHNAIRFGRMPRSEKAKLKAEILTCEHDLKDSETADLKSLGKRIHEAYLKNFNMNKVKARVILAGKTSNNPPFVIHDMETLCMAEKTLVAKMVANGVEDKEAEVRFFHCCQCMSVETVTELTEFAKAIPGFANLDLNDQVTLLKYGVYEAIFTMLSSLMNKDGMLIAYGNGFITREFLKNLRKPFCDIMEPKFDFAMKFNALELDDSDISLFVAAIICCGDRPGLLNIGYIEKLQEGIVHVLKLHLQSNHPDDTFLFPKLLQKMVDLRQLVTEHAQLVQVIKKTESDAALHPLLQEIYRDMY
The data set can be described thus: Agonist activity at mouse PPAR alpha expressed in HEK293 cells up to 30 uM by PPAR-GAL4 transactivation assay. Type of data set: functional, cell-based.

The target of data set [5] is T2, Peroxisome proliferator-activated receptor gamma (Mus musculus) (UniProt P37238).
T2 sequence (whole entry): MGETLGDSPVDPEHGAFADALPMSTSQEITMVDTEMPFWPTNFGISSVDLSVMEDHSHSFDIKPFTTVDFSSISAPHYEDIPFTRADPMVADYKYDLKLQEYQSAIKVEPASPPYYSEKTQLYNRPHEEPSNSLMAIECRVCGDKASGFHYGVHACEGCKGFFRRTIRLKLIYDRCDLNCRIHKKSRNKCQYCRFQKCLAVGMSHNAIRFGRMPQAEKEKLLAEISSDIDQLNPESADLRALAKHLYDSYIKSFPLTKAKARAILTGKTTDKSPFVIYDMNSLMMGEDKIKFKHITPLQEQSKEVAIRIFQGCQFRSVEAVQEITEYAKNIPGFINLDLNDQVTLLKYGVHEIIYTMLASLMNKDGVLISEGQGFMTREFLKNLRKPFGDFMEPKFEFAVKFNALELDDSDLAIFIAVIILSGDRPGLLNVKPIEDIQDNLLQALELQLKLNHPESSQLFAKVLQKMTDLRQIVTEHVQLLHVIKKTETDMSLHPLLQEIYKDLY
Kind of data set: Agonist activity at mouse PPAR gamma expressed in HEK293 cells up to 30 uM by PPAR-GAL4 transactivation assay. Type of data set: functional, cell-based.

Data set [6] has as its system Mus musculus. Kind of data set: Decrease in total cholesterol level in human ApoB100/CETP transgenic mouse at 10 mg/kg, po after 6 weeks relative to control. The arrangement: scale not given: the % may be the effect or the level left. Type of data set: functional.
Data set [7] relates to Mus musculus. The data set can be described thus: Decrease in LDL level in human ApoB100/CETP transgenic mouse at 5 mg/kg, po after 6 weeks relative to control. Type of data set: functional. The arrangement: scale not given: the % may be the effect or the level left.
Data set [8] has as its target T3, Peroxisome proliferator-activated receptor gamma (Homo sapiens, UniProt P37231).
T3 sequence (P37231 whole entry): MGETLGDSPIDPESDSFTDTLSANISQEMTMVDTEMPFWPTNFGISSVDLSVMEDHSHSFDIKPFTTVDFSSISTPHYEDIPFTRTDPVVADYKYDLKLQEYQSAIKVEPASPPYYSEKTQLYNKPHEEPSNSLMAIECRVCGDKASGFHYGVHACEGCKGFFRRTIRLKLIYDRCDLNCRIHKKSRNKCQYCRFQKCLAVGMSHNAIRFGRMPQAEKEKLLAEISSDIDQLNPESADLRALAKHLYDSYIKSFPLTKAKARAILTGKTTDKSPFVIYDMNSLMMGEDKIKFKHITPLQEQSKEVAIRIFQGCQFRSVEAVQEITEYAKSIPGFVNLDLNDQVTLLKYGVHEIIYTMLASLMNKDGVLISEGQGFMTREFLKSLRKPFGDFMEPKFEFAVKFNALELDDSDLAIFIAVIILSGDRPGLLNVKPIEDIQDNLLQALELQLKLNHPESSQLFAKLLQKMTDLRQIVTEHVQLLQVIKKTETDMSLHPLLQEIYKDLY
Type of data set: cell-based, HEK293.

The next data set concerns L6. Kind of data set: Effect on fatty acid oxidation in rat L6 cells. It counts as functional, cell-based. In a few lines:
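Rat L6 myoblasts differentiated 5 days in 2% serum, then treated 42 h with compound (refreshed at 24 h), followed by 6 h with 0.4 mM palmitate containing [9,10-3H]-palmitic acid on 2% fatty-acid-free BSA. Stopped with 10% TCA; released 3H-H2O collected by overnight equilibration at 50 °C and counted.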

Data set [9] relates to Mus musculus. The data set can be described thus: Decrease in triglycerides level in human ApoB100/CETP transgenic mouse at 10 mg/kg, po after 6 weeks relative to control. Type of data set: functional. The arrangement: scale not given: the % may be the effect or the level left.
Data set [10] concerns Mus musculus. The data set can be described thus: Decrease in triglycerides level in human ApoB100/CETP transgenic mouse at 20 mg/kg, po after 6 weeks relative to control. It counts as functional. Set-up: scale not given: the % may be the effect or the level left.
The test system of data set [11] is Mus musculus. Kind of data set: Decrease in total ketone bodies level in human ApoB100/CETP transgenic mouse at 20 mg/kg, po after 6 weeks relative to control. It counts as functional. Set-up: scale not given: the % may be the effect or the level left.
Data set [12] deals with Mus musculus. Kind of data set: Decrease in glucose level in human ApoB100/CETP transgenic mouse at 5 mg/kg, po after 6 weeks relative to control. It counts as functional. The arrangement: scale not given: the % may be the effect or the level left.
The subject of data set [13] is Mus musculus. Kind of data set: Decrease in glucose level in human ApoB100/CETP transgenic mouse at 20 mg/kg, po after 6 weeks relative to control. It counts as functional. Set-up: scale not given: the % may be the effect or the level left.
The subject of data set [14] is Mus musculus. The data set can be described thus: Decrease in insulin level in human ApoB100/CETP transgenic mouse at 10 mg/kg, po after 6 weeks by ELISA relative to control. Set-up: scale not given: the % may be the effect or the level left. Type of data set: functional. (ELISA stands for enzyme-linked immunosorbent assay.)
Data set [15] has as its system Mus musculus. The data set can be described thus: Decrease in HbA1c level in human ApoB100/CETP transgenic mouse at 5 mg/kg, po after 6 weeks relative to control. Type of data set: functional. Set-up: scale not given: the % may be the effect or the level left.
Data set [16] concerns Mus musculus. The data set can be described thus: Decrease in HbA1c level in human ApoB100/CETP transgenic mouse at 10 mg/kg, po after 6 weeks relative to control. Type of data set: functional. The arrangement: scale not given: the % may be the effect or the level left.
For data set [17], the system named is Mus musculus. The data set can be described thus: Decrease in HbA1c level in human ApoB100/CETP transgenic mouse at 20 mg/kg, po after 6 weeks relative to control. Type of data set: functional. Set-up: scale not given: the % may be the effect or the level left.

pEC50: −log10 of the molar value. The source made the active and inactive calls. Where only a bound is given, the exact number is not on record here.

Regarding `O=C(O)COc1ccc(SCC=C(c2ccc(Br)cc2)c2ccc(Br)cc2)cc1Cl`, the clearance in [1] was found to be 11.9 mL/min/kg. Further, the Vd in data set [2] is 0.3 L/kg. In [3], this compound registered a half-life of 59 min. The outcome in [4] and in data set [5] was inactive. Also, the Activity was found to be 14% in the data set on Mus musculus [6]; 7% in the data set with Mus musculus [7]; 7% with Mus musculus [9]; 5% with Mus musculus [10]; 29% in the data set on Mus musculus [11]; 3% with Mus musculus [12]. For the same compound, the Activity was found to be 5% in the data set with Mus musculus [13]; 8% in the data set with Mus musculus [14]; 4% in the data set on Mus musculus [15]; 9% in the data set with Mus musculus [16]; 12% in the data set on Mus musculus [17]. The pEC50 is below 5.00 in data set [8] and 7.52 in the data set on L6.
